Data from ChEMBL document CHEMBL1139535, “Modification of the estrogenic properties of diphenols by the incorporation of ferrocene. Generation of antiproliferative effects in vitro” (J Med Chem, 2005).

Key:
[1] = target: Estrogen receptor beta (Homo sapiens) (UniProt Q92731); test: Relative binding affinity for estrogen receptor 2 (ER-beta)
Summary of the method: (§1)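 Incubated 3 h at 0°C with 2×10⁻⁹ M [3H]-estradiol plus nine competitor levels. Protamine sulfate separation, logit analysis of 50% displacement. RBA vs estradiol (100%); mean of at least two experiments.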

[2] = Relative binding affinity for purified estrogen receptor 1 (ER-alpha); summary of the method: as §1
[3] = target: T1, Estrogen receptor (Homo sapiens) (UniProt P03372); test: Relative binding affinity for estrogen receptor 1 (ER-alpha) of lamb uterine cytosol; details: Ovis aries; target entry is the homologue from another species
T1 sequence (whole entry): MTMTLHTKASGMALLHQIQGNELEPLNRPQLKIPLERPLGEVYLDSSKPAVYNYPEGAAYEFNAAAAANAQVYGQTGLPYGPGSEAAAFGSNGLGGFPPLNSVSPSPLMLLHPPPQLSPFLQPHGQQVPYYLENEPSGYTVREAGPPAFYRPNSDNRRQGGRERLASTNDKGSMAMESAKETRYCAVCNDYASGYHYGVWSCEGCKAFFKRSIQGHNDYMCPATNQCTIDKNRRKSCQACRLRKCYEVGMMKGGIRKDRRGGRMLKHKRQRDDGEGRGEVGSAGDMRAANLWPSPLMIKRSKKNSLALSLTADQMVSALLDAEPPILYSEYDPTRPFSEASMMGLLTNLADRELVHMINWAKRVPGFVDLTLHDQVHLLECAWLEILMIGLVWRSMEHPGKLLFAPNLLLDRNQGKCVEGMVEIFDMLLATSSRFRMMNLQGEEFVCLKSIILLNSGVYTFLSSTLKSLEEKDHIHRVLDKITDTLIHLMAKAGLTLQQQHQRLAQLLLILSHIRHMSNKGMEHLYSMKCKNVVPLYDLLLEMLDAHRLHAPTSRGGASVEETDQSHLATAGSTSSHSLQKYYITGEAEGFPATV
Summary of the method: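 Cytosol from frozen sheep (lamb) uteri in 0.05 M Tris-HCl, 0.25 M sucrose, 0.1% β-mercaptoethanol, pH 7.4. Incubated 3 h at 0°C with 2×10⁻⁹ M [6,7-3H]-estradiol and nine competitor concentrations. Bound and free separated by protamine sulfate precipitation. 50% displacement concentration from logit plot; RBA relative to estradiol = 100%; mean of at least two experiments.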

[4] = Partition coefficient (logP); assay type: physicochemical; details: octanol/water
Summary of the method: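 Reversed-phase HPLC on a C-8 column. Capacity factors k' extrapolated to 100% aqueous component to give k'w; logPo/w = 0.13418 + 0.98452 log k'w.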

Sequence of Estrogen receptor beta (Homo sapiens) (Q92731 whole entry): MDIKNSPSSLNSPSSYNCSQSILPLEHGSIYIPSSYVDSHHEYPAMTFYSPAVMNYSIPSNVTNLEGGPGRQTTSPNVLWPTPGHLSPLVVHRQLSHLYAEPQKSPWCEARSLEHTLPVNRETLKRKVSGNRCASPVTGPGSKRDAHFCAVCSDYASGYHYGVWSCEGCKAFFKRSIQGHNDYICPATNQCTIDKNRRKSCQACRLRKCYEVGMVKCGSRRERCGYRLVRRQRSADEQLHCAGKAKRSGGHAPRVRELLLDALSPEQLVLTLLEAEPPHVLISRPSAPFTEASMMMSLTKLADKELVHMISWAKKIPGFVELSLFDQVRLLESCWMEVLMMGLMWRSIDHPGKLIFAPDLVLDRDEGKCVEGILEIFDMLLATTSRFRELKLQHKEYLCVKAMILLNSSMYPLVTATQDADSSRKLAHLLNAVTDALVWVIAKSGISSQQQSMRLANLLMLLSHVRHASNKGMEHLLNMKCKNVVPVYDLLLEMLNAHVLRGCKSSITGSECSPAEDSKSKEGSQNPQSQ

RBA [1]: 101% | RBA [2]: 47.5% | RBA [3]: 6.8% | logP [4]: 4.4
SMILES: CCC(=C(c1ccc(O)cc1)c1ccc(O)cc1)c1ccccc1
